An excerpt weighted towards active compounds, which were near 3.5% of everything screened.
RGS4 act = RGS4 potentiation or activation; HEK293 M3R/inducible RGS4, carbachol calcium flux Fluo4; hits give low values; B-score at 10 µM; 310,000 tested, 0.92% active;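 active means B-score of the integrated calcium signal more than 4 SD below the library mean, with starting fluorescence not abnormally high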;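 further: negative B-score means reduced calcium response which marks RGS4 activation or potentiation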
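System – HEK293 FlpIn-TREx cells, stable M3R, doxycycline-inducible RGS4 · Reagent – ECmax carbachol challenge · Times – compound preincubation 20 min at room temperature before agonist · Technique – Fluo4 fluorescence kinetic imaging of calcium · Measure – B score of integrated Fluo4 ratio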
MrgX1 ag = human MrgX1 receptor agonism, primary screen | Q96LB2 | MrgX1-HEK293 cells, Fluo-4 calcium fluorescence, agonist mode; hits give high values | B-score at 10 µM | 310,000 tested, 0.44% active | AID 588627;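 active means calcium response B-score plate-corrected fluorescence ratio at least 3 library SD, with starting fluorescence B-score inside 5 SD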
Target sequence (Q96LB2 whole entry, looked up): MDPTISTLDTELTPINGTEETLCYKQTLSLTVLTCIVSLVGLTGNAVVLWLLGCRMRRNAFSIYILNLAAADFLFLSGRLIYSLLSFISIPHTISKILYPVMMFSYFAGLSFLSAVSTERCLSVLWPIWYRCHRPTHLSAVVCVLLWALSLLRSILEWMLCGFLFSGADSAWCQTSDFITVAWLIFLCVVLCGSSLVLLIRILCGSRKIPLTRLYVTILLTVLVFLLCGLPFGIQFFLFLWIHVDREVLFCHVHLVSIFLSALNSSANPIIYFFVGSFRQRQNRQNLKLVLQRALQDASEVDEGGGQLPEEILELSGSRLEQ
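Test system: Stable human MrgX1 HEK293 cell line | Schedule: Overnight plating before 1 h dye loading | Read-out basis: Baseline-normalised fluorescence change ratio, B-scored | Detection: Kinetic calcium dye fluorescence, Fluo-4 NW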
MrgX1 antag = antagonists of human MrgX1 receptor. AID 588676. Q96LB2. 310,000 tested, 1.3% active. MRGX1-HEK293 calcium flux, Fluo-4, BAM8-22 antagonism; hits give low values. B-score at 10 µM;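 active means calcium-response B-score plate-corrected more than 3 library SD below zero, starting fluorescence within 5 deviations, no agonist response on first addition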;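 further: peak minus trough fluorescence over baseline after final BAM8-22 challenge near maximal dose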
MrgX1 PAM = allosterically activates human MrgX1 receptor signaling; 310,000 tested, 0.63% active; Q96LB2; B-score at 10 µM; MrgX1-HEK293, Fluo-4 calcium flux, FDSS; hits give high values;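 active means plate-corrected calcium response at least 3 library SD above typical, normal starting fluorescence, not activating the receptor alone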;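 further: compound read alongside a low EC10 to EC30 dose of BAM8-22 agonist; peak minus trough fluorescence over baseline measured at the second addition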
RGS4 inh = human RGS4 inhibition. P49798. HEK293 M3R/RGS4 inducible, Fluo-4 calcium flux; hits give high values; triggered by carbachol at its EC20. B-score at 10 µM. 310,000 tested, 0.45% active;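 active means B-score, a plate-corrected calcium signal, over three deviations above library mean, with baseline fluorescence within five deviations of library mean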;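 further: RGS4 expression induced by doxycycline in cells with stable M3 receptor; B-score is computed from the integrated fluorescence ratio over baseline after carbachol; higher B-score means a larger calcium signal and so more RGS4 inhibition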
Target sequence (P49798 whole entry, looked up): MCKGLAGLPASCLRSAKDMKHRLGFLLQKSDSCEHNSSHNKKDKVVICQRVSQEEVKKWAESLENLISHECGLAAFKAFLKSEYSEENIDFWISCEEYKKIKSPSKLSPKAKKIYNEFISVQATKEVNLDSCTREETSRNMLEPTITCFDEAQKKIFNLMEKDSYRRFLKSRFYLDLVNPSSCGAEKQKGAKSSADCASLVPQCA
RGS4 inh valid = RGS4 inhibitor validation | calcium response, % at 10 µM | 1,700 tested, 65% active | shares compounds with RGS4 inh | HEK293 M3R/RGS4, carbachol calcium Fluo-4 fluorescence; carbachol added at its EC20; 0 = buffer wells, 100 = carbachol control;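 active means duplicate-averaged calcium response above the buffer-only control mean plus 5 SD of those controls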;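 further: integrated fluorescence ratio F max minus min over baseline F0; higher response in RGS4-induced cells means RGS4 inhibition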
RGS4 uninduced = non-induced cell nonspecific activity of RGS4 inhibitors; shares compounds with RGS4 inh; HEK293 M3R non-induced, carbachol calcium Fluo-4; submaximal (EC20) carbachol stimulus; buffer wells 0%, carbachol control wells 100%; activity (percent), % at 10 µM; 1,900 tested, 20% active; AID 493000; call rule not given here;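 further: RGS4 induction absent so cells express M3R without RGS4; higher means more calcium signal and flags a non-specific hit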
M3R basal Ca ctr = second RGS4 inhibitor counter-screen in uninduced cells lacking carbachol; shares compounds with RGS4 inh; HEK293 M3R/RGS4 non-induced, Fluo-4 calcium, no carbachol; normalised: buffer wells 0%, carbachol wells 100%; calcium response (agonist-mode artifact), % at 10 µM; 1,900 tested, 22% active;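 active means duplicate-averaged calcium rise in uninduced cells above buffer wells' mean plus 5 SD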
* hit, by the source's call.

Results for Oc1ccc(N=Nc2ccccc2)o1 ?
RGS4 act: inactive; MrgX1 ag: inactive; MrgX1 antag: inactive; MrgX1 PAM: inactive; RGS4 inh: 4.9*; RGS4 inh valid: 7.5%*; RGS4 uninduced: inactive; M3R basal Ca ctr: inactive

What do the screens show for `O=C(CCN1C(=O)C2C3CCC(C3)C2C1=O)Nc1ccc(F)cc1` (stereo not given)?
RGS4 act: inactive; RGS4 inh: inactive

What do the screens show for `C=CCNc1ncnc2c1ncn2C1OC(CO)C(O)C1O` (stereo not given)?
RGS4 act: inactive; MrgX1 ag: inactive; MrgX1 antag: inactive; MrgX1 PAM: inactive; RGS4 inh: 4.8*; RGS4 inh valid: 18%*; RGS4 uninduced: 67%*; M3R basal Ca ctr: inactive

How did CCOC(=O)C1(Cc2ccccc2)CCCN(S(=O)(=O)N(C)C)C1 (stereo not given) do in these assays?
RGS4 act: inactive; MrgX1 ag: inactive; MrgX1 antag: inactive; MrgX1 PAM: inactive; RGS4 inh: inactive

Results for Cc1ccc(-c2csc(NC(=O)CSc3nc(C)cc(=O)[nH]3)n2)cc1 ?
RGS4 act: inactive; MrgX1 ag: inactive; MrgX1 antag: inactive; MrgX1 PAM: inactive; RGS4 inh: 13*; RGS4 inh valid: 12%*; RGS4 uninduced: inactive; M3R basal Ca ctr: inactive

What do the screens show for `O=C(c1ccncc1)c1ccc(N2CCN(C3CC(=O)N(Cc4ccccc4)C3=O)CC2)cc1` (stereo not given)?
RGS4 act: inactive; MrgX1 ag: inactive; MrgX1 antag: inactive; MrgX1 PAM: inactive; RGS4 inh: inactive

What do the screens show for `COc1ccc(C2C(C#N)=C(N)Oc3c2c(-c2ccccc2)nn3-c2ccccc2)c(OC)c1OC` (stereo not given)?
RGS4 act: inactive; MrgX1 ag: inactive; MrgX1 antag: inactive; MrgX1 PAM: inactive; RGS4 inh: inactive; RGS4 uninduced: inactive; M3R basal Ca ctr: inactive

How did CCOC(=O)N1CCN(C(=O)CSCC(=O)Nc2nc(-c3ccc(Cl)s3)cs2)CC1 do in these assays?
RGS4 act: inactive; MrgX1 ag: inactive; MrgX1 antag: inactive; MrgX1 PAM: inactive; RGS4 inh: inactive; RGS4 inh valid: inactive; RGS4 uninduced: inactive; M3R basal Ca ctr: inactive

Results for COc1ccc(S(=O)(=O)N(C)c2ccc(C(=O)Nc3c(C)n(C)n(-c4ccccc4)c3=O)cc2)cc1 ?
RGS4 act: inactive; MrgX1 ag: inactive; MrgX1 antag: inactive; MrgX1 PAM: inactive; RGS4 inh: inactive

Results for COC(=O)CSc1[nH]c2cc(C)ccc2c1[N+](=O)[O-] ?
RGS4 act: inactive; MrgX1 ag: inactive; MrgX1 antag: inactive; MrgX1 PAM: inactive; RGS4 inh: 16*; RGS4 inh valid: 44%*; RGS4 uninduced: inactive; M3R basal Ca ctr: inactive

Results for COC(=O)c1ccc(COc2ccccc2/C=C(\C#N)C(=O)Nc2c(C)cc(C)cc2C)cc1 ?
RGS4 act: inactive; MrgX1 ag: inactive; MrgX1 antag: inactive; MrgX1 PAM: inactive; RGS4 inh: inactive; RGS4 inh valid: inactive; RGS4 uninduced: inactive; M3R basal Ca ctr: inactive

Results for COc1cc(/C=C2/C(=O)N(c3ccccc3)N=C2C)ccc1OS(=O)(=O)c1ccccc1 ?
RGS4 act: inactive; MrgX1 ag: inactive; MrgX1 antag: inactive; MrgX1 PAM: inactive; RGS4 inh: inactive

Results for COc1ccc(C2C3=C(CCCC3=O)NC3=C2C(=O)c2ccccc23)cc1 (stereo not given) ?
RGS4 act: inactive; MrgX1 ag: inactive; MrgX1 antag: inactive; MrgX1 PAM: inactive; RGS4 inh: 11*; RGS4 inh valid: inactive; RGS4 uninduced: inactive; M3R basal Ca ctr: inactive

Results for CC(C)c1nc(SCC(=O)Nc2ccc(C(=O)O)cc2)c2c3c(sc2n1)CCCC3 ?
RGS4 act: inactive; MrgX1 ag: inactive; MrgX1 antag: inactive; MrgX1 PAM: inactive; RGS4 inh: 4.7*; RGS4 inh valid: 13%*; RGS4 uninduced: inactive; M3R basal Ca ctr: inactive

Source: PubChem BioAssay
